Lung fibro prol: blocks proliferation of human lung fibroblasts. LL 47 human lung fibroblast viability, ATP luminescence; stronger effect = lower value. viability, % at 10 µM. 85,000 tested, 1.1% active. AID 719;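 active = viability at or below 50% in the single dose screen; inactive = viability above 50%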;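 note: compound exposure lasted 72 h before the ATP readout; 100% = median luminescence of untreated cell-only wells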
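test system = LL 47 human lung fibroblasts | amount = 1,150 fibroblasts seeded per well | medium = 15% FBS in IMEM | times = overnight cell rest, 72 h compound treatment at 37 °C | measured by = CellTiter-Glo luminescence measuring cellular ATP | read-out = viability percentage against median untreated-cell control | benchmarks = cell-only wells, no compound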
HCT116 PTEN-null: growth suppressors of cells with PTEN tumor suppressor deletion | HCT116 PTEN-null viability, CellTiter-Glo, 60 h; stronger effect = lower value | AID 827 | viability, % at 10 µM | 140,000 tested, 1.2% active;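 active = viability at or below a set limit, 4 SD under the median of all tested compounds, cut at about 3.7% in these data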;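 note: PTEN knockout HCT116 line with beta catenin targeted HCT116 as companion control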
HUVEC prolif 384: inhibitors of human endothelial cell proliferation. 86,000 tested, 1.1% active. AID 648. viability, % at 10 µM (by protocol). HUVEC proliferation, CellTiter-Glo luminescence, 72 h; stronger effect = lower value;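 active = viability at or below 30%; inactive = viability above 30%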;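 note: 100% = median luminescence of DMSO-only cell control wells on each plate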
H69AR growth 86K: blocks growth of human H69AR lung tumor cells. 85,000 tested, 6% active. viability, % at 10 µM. H69AR lung tumor viability, ATP luminescence, 72 h; stronger effect = lower value. AID 598;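 active = viability at or below 40%; inactive = viability above 40%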;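 note: multidrug resistant small cell line overexpressing MRP-1 efflux transporter; 100% = mean luminescence of untreated control wells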
bCat KO growth: beta-catenin-lacking colon tumor cell growth suppression; viability, % at 10 µM; AID 818; HCT116 beta-catenin knockout viability, CellTiter-Glo, 60 h; stronger effect = lower value; 140,000 tested, 1.5% active;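 active = viability at or under a set limit, the compound median less 4 SD, cut at about 6% in these data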;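 note: 0% = Hyamine 1622 control at 20 µM and 100% = untreated cell control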
Cav32 inh: blocks human Cav3.2 T-type calcium channel. B-score at 10 µM. Cav3.2-expressing cells, Fluo-4 calcium fluorescence FDSS; stronger effect = lower value. O95180. 100,000 tested, 4% active;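 active = single-dose well whose peak fluorescence ratio is a statistical outlier from its plate by either plate-standardised score or position-corrected B-score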
Target sequence (O95180 whole entry, looked up): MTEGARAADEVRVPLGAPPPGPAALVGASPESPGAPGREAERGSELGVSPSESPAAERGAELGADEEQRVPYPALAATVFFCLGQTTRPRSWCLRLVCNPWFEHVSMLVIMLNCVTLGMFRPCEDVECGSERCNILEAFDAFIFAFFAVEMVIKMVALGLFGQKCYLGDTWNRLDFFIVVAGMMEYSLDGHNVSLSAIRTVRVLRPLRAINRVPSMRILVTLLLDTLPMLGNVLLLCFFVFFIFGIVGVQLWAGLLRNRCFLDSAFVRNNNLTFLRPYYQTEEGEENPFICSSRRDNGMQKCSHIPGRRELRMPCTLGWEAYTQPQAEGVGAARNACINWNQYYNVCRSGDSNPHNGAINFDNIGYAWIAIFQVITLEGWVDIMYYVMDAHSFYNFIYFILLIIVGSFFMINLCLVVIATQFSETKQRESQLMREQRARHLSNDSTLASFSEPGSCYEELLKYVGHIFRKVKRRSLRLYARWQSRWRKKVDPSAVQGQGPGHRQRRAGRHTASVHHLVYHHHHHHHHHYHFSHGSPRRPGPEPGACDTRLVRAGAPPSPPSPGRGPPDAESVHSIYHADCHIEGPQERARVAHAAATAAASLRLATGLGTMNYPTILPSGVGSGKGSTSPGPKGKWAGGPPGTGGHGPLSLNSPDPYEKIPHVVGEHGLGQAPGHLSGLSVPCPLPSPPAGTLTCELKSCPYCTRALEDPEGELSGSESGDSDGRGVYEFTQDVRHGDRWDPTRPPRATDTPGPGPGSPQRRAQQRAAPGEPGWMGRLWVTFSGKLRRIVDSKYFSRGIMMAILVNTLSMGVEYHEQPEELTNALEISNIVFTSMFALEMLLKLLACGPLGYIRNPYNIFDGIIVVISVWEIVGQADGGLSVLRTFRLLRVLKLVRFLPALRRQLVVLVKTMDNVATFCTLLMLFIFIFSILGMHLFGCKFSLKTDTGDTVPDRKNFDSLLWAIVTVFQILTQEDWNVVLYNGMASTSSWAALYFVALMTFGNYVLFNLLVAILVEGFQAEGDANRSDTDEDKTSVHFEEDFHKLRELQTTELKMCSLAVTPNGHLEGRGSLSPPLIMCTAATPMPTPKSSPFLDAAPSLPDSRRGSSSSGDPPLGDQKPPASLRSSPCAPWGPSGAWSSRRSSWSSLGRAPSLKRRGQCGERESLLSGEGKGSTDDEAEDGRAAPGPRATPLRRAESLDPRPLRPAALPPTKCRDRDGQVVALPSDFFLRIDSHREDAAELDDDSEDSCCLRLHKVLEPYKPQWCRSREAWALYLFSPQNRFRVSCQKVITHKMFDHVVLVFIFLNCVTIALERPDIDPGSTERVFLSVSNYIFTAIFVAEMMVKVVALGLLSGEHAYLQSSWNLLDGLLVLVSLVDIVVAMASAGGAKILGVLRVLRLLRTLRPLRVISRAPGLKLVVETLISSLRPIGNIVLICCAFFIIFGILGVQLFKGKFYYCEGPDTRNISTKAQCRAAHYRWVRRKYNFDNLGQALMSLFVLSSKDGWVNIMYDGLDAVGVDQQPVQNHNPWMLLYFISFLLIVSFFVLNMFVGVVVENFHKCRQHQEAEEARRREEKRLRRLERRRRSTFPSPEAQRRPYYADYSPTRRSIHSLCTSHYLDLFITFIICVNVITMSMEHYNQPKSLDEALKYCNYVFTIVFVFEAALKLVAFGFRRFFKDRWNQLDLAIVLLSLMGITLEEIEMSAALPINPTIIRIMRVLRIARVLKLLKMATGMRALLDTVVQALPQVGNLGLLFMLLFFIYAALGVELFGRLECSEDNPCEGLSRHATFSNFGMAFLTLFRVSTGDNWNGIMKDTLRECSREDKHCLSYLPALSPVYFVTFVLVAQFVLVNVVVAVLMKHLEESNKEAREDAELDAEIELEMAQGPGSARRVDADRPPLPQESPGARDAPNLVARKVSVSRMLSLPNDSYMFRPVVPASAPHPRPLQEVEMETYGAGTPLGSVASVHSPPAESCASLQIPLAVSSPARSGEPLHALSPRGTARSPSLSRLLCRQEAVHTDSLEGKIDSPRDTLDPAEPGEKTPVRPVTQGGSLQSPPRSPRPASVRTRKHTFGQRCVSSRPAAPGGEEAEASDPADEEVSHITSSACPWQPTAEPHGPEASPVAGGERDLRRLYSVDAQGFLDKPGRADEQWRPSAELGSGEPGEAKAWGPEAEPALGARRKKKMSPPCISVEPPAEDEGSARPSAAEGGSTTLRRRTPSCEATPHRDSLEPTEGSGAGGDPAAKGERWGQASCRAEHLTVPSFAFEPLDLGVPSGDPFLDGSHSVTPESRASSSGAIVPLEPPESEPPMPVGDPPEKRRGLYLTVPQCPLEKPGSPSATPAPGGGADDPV
An asterisk follows results filed as active; nt = not tested or not shown. A selection: hits, their analogues and other compounds. The true share with any hit is near 7.1%.

SMILES	Lung fibro prol	HCT116 PTEN-null	HUVEC prolif 384	H69AR growth 86K	bCat KO growth	Cav32 inh
Cc1cc([N+](=O)[O-])ccc1NC(=S)NC(=O)C(c1ccccc1)c1ccccc1	93.8	79.0	81.4	32.1*	87.2	-1.29
CCC(=O)OCc1c(C(F)(F)F)nn(C)c1Sc1ccc(Cl)cc1	nt	78.1	nt	nt	95.1	-3.04
CCOC(=O)c1c2ccc(OCC(=O)N/N=C/c3ccccc3C(F)(F)F)cc2n2ccccc12	nt	1.9*	nt	nt	1.5*	-0.49
Cc1csc(NC(=O)c2sc3nc(-c4cccs4)ccc3c2N)n1	110.5	53.6	81.7	64.8	63.1	-5.44*
CCOc1nc(Nc2ccc(OC)c(Cl)c2)nc(OCC)n1	92.0	84.0	89.6	36.4*	90.7	-1.26
Cc1ccc(Nc2nc(CSc3nnnn3-c3ccccc3)cs2)cc1	91.5	102.7	73.9	97.6	88.5	-3.97*
CCCCCc1c2c(cc(O)c1C(=O)O)OC(=O)c1c(cc(OC)cc1C(=O)CCCC)O2	nt	nt	nt	nt	nt	-3.95*
COC(=O)c1ccc(N(C(=O)CNC(=O)c2ccco2)C(C(=O)NC2CCCC2)c2ccco2)cc1 (stereo not drawn)	90.3	97.1	96.8	95.3	89.1	-0.939
CCN(CC)S(=O)(=O)c1cccc(C(=O)Nc2cccc(C)c2)c1	102.2	48.0	92.2	24.9*	32.7	-4.79
O=C(COC(=O)CCCc1c[nH]c2ccccc12)Nc1ccc2c(c1)OCO2	103.1	102.1	92.5	97.6	101.7	-1.01
Cc1ccc(NC(=O)C(=O)NCc2ccc(/C=N/NC(=O)c3c(C)nc4ccccn34)o2)cc1	nt	88.2	nt	nt	88.6	nt
Cc1ccccc1OCC(=O)N1N=C(c2cccnc2)CC1(O)C(F)(F)F (stereo not drawn)	nt	100.1	nt	nt	90.6	nt
O=c1c2sccc2n(Cc2ccc(F)cc2)c(=O)n1-c1ccc(F)cc1	nt	87.3	nt	nt	83.9	nt
Cc1ccc(C(C)C)c(OCC(=O)Nn2c(C)nc3ccccc3c2=O)c1	93.3	93.4	92.0	93.8	85.3	-4.97*
Cc1ccc(NCc2nnc(SCC(=O)N3CCCCC3)n2CC2CCCO2)c(C)c1 (stereo not drawn)	95.9	nt	92.6	84.3	nt	-0.167
Cc1ccc(NC(=S)N/N=C/c2ccc([N+](=O)[O-])s2)cc1	nt	1.8*	nt	nt	1.6*	nt
O=C1CN(C(=O)COC(=O)c2cccc(OCc3ccccc3)c2)c2ccccc2N1	nt	85.2	nt	nt	90.6	nt
O=[N+]([O-])c1ccccc1Sc1nccn1Cc1ccccc1	nt	99.0	nt	nt	92.5	nt
O=C(O)c1ccc(CSc2nnc(COc3ccc(Cl)cc3Cl)o2)cc1	88.2	104.6	81.2	95.5	91.1	-9.18*
Cc1ccc(N=C2SC(C(=O)Nc3ccc(OC(F)(F)F)cc3)C(N)=C2C(=O)Nc2c(C)cc(C)cc2C)cc1 (stereo not drawn)	nt	17.3	nt	nt	41.7	nt
CCOC(=O)Cc1cnc(NC(=O)Cn2nnc(-c3ccc(OCC)cc3)n2)s1	98.2	96.1	112.8	96.5	91.2	-7.21*
O=C(Oc1ccc(Cl)c2cccnc12)c1cccc([N+](=O)[O-])c1	nt	22.5	nt	nt	26.2	nt
O=C(c1cccc(Cl)c1)N1CCC(=O)N(C(COCc2ccccc2)Cc2ccccc2)CC1 (stereo not drawn)	nt	77.7	nt	nt	75.0	-1.43
CCOc1cc(S(=O)(=O)Nc2ccccc2CC)ccc1Cl	101.7	86.1	89.8	69.9	91.2	-5.76*
CC(=O)Nc1ccc(NC(=O)CN2CCN(c3cccc(C(F)(F)F)c3)CC2)cc1	nt	84.0	nt	nt	80.4	0.918
SMILES	Lung fibro prol	HCT116 PTEN-null	HUVEC prolif 384	H69AR growth 86K	bCat KO growth	Cav32 inh
Cc1ccc(NC(=O)c2cc(-c3ccc(C)o3)nc3ccccc23)cc1	90.0	45.6	94.2	32.2*	57.2	-0.909
O=C(NC1CC2CCC1C2)C1COc2ccccc2O1 (stereo not drawn)	102.6	99.6	100.6	96.0	99.2	-0.22
CN1CCN(C(=S)NCCc2ccccc2)CC1	nt	99.1	nt	nt	93.9	0.456
Cc1ccc(CN(C(=O)c2cc(=O)c3cc(Cl)c(C)cc3o2)C2CCS(=O)(=O)C2)cc1 (stereo not drawn)	81.7	65.7	77.8	26.4*	67.8	-1.3
COc1ccc(CCN2CCC(Nc3nc4ccccc4n3Cc3ccc(F)cc3)CC2)cc1	2.1*	1.2*	1.9*	1.5*	1.0*	-4.96*
Cn1cc(C(=O)N/N=C/C(Br)=C\c2ccccc2)ccc1=O	nt	6.4	nt	nt	14.1	0.921
CCOC(=O)C1=C(O)/C(=C\c2ccc(CNC(=O)C(=O)Nc3ccccc3)o2)N=C1C	106.0	102.5	97.9	35.9*	100.5	-0.954
CCOC(=O)c1c(-c2ccccc2)csc1NC(=O)CSc1nnnn1C	89.7	73.1	80.0	68.4	77.5	-3.67
O=C(c1ccc(S(=O)(=O)c2ccccc2Cl)c([N+](=O)[O-])c1)N1CCN(Cc2ccccc2)CC1	nt	9.2	nt	nt	4.9*	nt
C[C@@H]1NC(=O)c2cc([N+](=O)[O-])cc(I)c2OCC[C@@H](C(=O)NC(CC(=O)O)C(N)=O)NC(=O)[C@H](CC(N)=O)NC1=O (stereo partly drawn)	nt	102.1	nt	nt	99.9	-0.393
CC(C)N(C(=O)CSc1nc2ccccc2n1Cc1ccccc1F)C(C)C	95.0	57.9	102.9	72.7	62.9	-8.98*
Cc1cccc2cc(CN(Cc3ccccc3)C(=O)c3cccc(F)c3)c(Cl)nc12	nt	63.5	nt	nt	62.6	-2.74
CCc1cc(OCCCCNCc2ccccc2)ccc1Cl	nt	41.6	nt	nt	23.1	nt
O=C(COc1nc2ccccc2nc1N1CCOCC1)N1CCc2ccccc21	39.7*	53.5	75.7	35.6*	37.1	0.0154
Cc1ccc(NC2(c3nnnn3-c3c(C)cccc3C)CCCCC2)cc1	nt	66.2	nt	nt	67.3	nt
O=C(CCN1C(=O)c2ccccc2C1=O)N1CCN(Cc2ccc(Cl)cc2Cl)CC1	99.3	96.2	104.6	91.4	97.6	-6*
CCSc1nc2ccccc2n1CCOc1ccccc1	92.5	83.5	93.3	87.4	79.1	-3.79*
CCOC(=O)c1c(C)[nH]c(C(=O)CSc2nnc(-c3ccncc3)n2CC)c1C	nt	102.0	nt	nt	99.5	-1.15
CN(C)Cc1nc2c(c(=O)[nH]1)C1(CCCCC1)Cc1ccccc1-2	72.8	60.2	82.7	7.2*	40.2	-2.88
CCn1c(=O)c2c3c(sc2n2c(=S)[nH]nc12)CCC3	96.2	90.1	92.9	89.6	97.1	3.61*
FC(F)(F)c1cc(-c2ccco2)nc(NCCc2ccccc2)n1	89.0	50.4	87.5	24.0*	52.5	0.796
CN1CC(c2ccc(Cl)c(Cl)c2)[C@@]2(COc3ccccc3C2=O)[C@@]12C(=O)Nc1ccccc12 (stereo partly drawn)	nt	2.9*	nt	nt	4.7*	0.457
CCn1cc(C2=NC(c3ccccc3)CO2)c2ccccc21 (stereo not drawn)	87.2	89.7	71.0	31.9*	91.5	-1.29
CC(C)CN(CC(C)C)C(=O)C12CCC(C)(C(=O)O1)C2(C)C (stereo not drawn)	98.7	95.5	109.3	99.8	86.2	-0.39
CCOc1ccc(C2=NNC(c3cccs3)=Nc3ccc(OC)cc32)cc1OCC	82.6	76.3	71.0	38.5*	76.6	-8.07*
CCCn1cc(SCC(=O)Nc2ccc3c(c2)OCO3)c2ccccc21	104.1	96.7	99.6	84.0	92.9	-4.55*
COc1ccc(-c2nnn(CC(=O)NC3CCCc4ccccc43)n2)cc1OC (stereo not drawn)	66.1	nt	99.9	24.8*	nt	-0.0347
CCn1cc(C(=O)N2CCN(c3cccc(Cl)c3)CC2)c2cc(OC)c(OC)cc2c1=O	nt	77.3	nt	nt	92.8	0.0817
Cc1ccccc1NC(=O)C1CCN(c2cc(-c3ccccc3)nc3ncnn23)CC1	89.6	41.2	104.1	37.3*	62.1	2.69

High-throughput results: PubChem BioAssay, several laboratories
